Measured values reported in ChEMBL document CHEMBL1828538, “Synthesis and pharmacological evaluation of indole-based sigma receptor ligands” (Eur J Med Chem, 2011).
Active and inactive are the calls of the source. The calls are words filed in the database; no cut-off is given here.

Columns and labels:
[1] = molecular target: T1, Muscarinic acetylcholine receptor M1 (Homo sapiens) (UniProt P11229); assay: Displacement of radioligand from muscarinic M1 receptor assessed as 50% receptor inhibition at 10^-7 M
T1 sequence (whole entry): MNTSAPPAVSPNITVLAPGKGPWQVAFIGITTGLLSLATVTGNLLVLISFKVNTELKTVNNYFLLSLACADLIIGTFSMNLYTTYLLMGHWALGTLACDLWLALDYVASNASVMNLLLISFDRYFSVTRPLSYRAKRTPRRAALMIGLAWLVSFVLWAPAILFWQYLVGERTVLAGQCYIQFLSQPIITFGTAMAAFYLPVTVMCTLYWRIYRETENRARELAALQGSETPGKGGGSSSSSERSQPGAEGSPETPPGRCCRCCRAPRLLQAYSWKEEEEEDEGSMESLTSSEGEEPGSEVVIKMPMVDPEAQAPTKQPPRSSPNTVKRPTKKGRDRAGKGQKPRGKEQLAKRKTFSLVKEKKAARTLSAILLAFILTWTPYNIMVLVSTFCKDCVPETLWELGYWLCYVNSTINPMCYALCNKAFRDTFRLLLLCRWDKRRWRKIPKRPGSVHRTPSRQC
In short: (§1)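 Part of a contracted (NovaScreen) panel of 64 radioligand/enzyme assays, with the test compound run at 10⁻⁵ M and 10⁻⁷ M. Each assay was scored by whether radioligand displacement exceeded 50% at each concentration.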

[2] = molecular target: T2, Glycine receptor subunit alpha-1 (Homo sapiens) (UniProt P23415); assay: Displacement of radioligand from strychnine sensitive glycine receptor assessed as 50% receptor inhibition at 10^-5 M; in short: as §1
T2 sequence (whole entry): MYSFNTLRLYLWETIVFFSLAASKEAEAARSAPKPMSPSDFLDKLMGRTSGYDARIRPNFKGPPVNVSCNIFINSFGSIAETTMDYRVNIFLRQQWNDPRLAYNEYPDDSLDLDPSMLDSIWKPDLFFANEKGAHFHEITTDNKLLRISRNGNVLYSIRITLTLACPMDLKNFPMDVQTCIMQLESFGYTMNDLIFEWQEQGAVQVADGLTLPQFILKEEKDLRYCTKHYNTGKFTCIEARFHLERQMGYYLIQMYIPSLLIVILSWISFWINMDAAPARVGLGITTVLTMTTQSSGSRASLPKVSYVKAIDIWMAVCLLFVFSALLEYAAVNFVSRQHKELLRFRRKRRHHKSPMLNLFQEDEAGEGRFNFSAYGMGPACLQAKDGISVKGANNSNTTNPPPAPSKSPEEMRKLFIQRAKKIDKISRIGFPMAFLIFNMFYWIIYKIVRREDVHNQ

[3] = molecular target: T2, Glycine receptor subunit alpha-1 (Homo sapiens); assay: Displacement of radioligand from strychnine sensitive glycine receptor assessed as 50% receptor inhibition at 10^-7 M; in short: as §1
[4] = Displacement of radioligand from BZT-sensitive L-type calcium channel assessed as 50% receptor inhibition at 10^-7 M; in short: as §1
[5] = molecular target: Sodium-dependent serotonin transporter (Homo sapiens, UniProt P31645); assay: Displacement of [125I]RTI-55 from human SERT expressed in HEK293 cells; assay type: cell-based
[6] = molecular target: Cannabinoid receptor 1 (Homo sapiens) (UniProt P21554); assay: Displacement of radioligand from cannabinoid CB1 receptor assessed as 50% receptor inhibition at 10^-5 M; in short: as §1
[7] = Displacement of radioligand from dopamine D4.2 receptor assessed as 50% receptor inhibition at 10^-7 M; in short: as §1
[8] = molecular target: T3, Muscarinic acetylcholine receptor M2 (Homo sapiens) (UniProt P08172); assay: Displacement of radioligand from muscarinic M2 receptor assessed as 50% receptor inhibition at 10^-5 M; in short: as §1
T3 sequence (whole entry): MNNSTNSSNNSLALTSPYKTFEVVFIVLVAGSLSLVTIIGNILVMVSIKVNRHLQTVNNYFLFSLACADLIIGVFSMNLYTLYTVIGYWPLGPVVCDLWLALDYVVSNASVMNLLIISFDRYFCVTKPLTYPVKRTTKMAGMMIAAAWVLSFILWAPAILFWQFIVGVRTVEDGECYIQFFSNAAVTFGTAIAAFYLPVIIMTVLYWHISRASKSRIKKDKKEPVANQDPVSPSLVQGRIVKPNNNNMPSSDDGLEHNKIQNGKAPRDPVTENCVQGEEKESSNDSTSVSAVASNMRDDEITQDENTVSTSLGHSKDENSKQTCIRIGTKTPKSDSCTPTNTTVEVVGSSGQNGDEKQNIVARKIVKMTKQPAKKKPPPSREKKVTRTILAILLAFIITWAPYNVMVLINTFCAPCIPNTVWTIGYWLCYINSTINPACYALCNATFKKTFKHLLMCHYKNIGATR

[9] = molecular target: T4, Substance-K receptor (Homo sapiens) (UniProt P21452); assay: Displacement of radioligand from neurokinin NK2 receptor assessed as 50% receptor inhibition at 10^-5 M; in short: as §1
T4 sequence (whole entry): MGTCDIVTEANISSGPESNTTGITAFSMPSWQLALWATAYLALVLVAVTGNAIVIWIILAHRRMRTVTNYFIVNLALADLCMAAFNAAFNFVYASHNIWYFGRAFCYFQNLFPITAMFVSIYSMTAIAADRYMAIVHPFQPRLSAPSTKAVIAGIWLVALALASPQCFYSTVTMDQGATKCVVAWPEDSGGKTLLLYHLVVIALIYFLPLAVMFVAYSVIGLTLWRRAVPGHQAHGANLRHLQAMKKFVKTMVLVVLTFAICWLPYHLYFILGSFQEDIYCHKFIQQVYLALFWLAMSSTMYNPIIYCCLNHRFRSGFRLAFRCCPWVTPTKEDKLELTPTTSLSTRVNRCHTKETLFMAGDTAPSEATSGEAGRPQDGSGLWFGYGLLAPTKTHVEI

[10] = Displacement of radioligand from adrenergic beta1 receptor assessed as 50% receptor inhibition at 10^-7 M; in short: as §1
[11] = Displacement of radioligand from muscarinic receptor assessed as 50% receptor inhibition at 10^-5 M; in short: as §1
[12] = molecular target: Cannabinoid receptor 2 (Homo sapiens) (UniProt P34972); assay: Displacement of radioligand from cannabinoid CB2 receptor assessed as 50% receptor inhibition at 10^-7 M; in short: as §1
[13] = Displacement of radioligand from adrenergic alpha2 receptor assessed as 50% receptor inhibition at 10^-5 M; in short: as §1
D(3) dopamine receptor = D(3) dopamine receptor (Homo sapiens, UniProt P35462); assay: Displacement of [3H]YM-09151-2 from human D3 receptor expressed in CHO cells; assay type: cell-based
In short: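 CHOp-D2 or CHOp-D3 cells were labelled with 0.2–0.5 nM [3H]YM-09151-2, and nonspecific binding was set with 1 μM chlorpromazine. Ki was from standard competition conditions, as mean ± SEM of replicate assays.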

D(3) dopamine receptor, sequence (P35462 whole entry): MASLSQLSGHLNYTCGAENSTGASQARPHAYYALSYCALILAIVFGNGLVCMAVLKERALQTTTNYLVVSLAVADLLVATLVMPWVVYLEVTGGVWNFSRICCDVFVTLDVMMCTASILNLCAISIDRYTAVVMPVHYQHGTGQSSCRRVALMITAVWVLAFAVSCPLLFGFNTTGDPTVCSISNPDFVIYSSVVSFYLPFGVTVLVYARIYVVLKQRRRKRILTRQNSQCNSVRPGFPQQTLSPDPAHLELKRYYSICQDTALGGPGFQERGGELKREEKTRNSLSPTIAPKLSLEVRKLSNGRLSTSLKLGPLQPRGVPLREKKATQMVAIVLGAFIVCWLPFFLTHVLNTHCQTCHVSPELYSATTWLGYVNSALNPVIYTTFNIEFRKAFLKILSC
Sodium-dependent serotonin transporter, sequence (P31645 whole entry): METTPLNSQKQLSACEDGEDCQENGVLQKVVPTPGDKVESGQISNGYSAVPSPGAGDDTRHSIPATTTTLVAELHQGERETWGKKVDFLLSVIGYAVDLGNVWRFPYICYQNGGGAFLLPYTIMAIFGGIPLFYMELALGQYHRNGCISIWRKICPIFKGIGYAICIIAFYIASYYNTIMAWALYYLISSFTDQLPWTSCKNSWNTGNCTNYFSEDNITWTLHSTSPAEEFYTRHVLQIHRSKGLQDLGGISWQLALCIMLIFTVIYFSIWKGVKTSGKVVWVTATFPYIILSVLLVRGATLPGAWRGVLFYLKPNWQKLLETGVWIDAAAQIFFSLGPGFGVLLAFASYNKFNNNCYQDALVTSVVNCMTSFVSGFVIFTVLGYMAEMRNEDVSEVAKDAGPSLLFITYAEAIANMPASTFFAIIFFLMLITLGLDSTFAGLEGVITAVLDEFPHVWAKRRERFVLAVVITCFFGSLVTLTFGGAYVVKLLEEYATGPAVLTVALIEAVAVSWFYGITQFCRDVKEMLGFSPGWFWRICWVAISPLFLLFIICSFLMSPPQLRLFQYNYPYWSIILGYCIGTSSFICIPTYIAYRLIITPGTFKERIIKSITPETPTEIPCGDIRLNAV
Cannabinoid receptor 2 (Homo sapiens), sequence (P34972 whole entry): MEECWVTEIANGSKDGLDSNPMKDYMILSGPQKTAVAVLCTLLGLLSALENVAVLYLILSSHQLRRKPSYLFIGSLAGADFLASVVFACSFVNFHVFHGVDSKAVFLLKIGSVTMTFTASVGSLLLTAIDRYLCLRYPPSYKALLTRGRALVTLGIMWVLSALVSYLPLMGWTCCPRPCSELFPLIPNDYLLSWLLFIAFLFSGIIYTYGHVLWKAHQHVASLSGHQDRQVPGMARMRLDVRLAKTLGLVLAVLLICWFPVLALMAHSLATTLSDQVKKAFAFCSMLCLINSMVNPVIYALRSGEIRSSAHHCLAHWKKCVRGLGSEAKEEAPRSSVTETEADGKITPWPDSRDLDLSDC
Cannabinoid receptor 1 (Homo sapiens), sequence (P21554 whole entry): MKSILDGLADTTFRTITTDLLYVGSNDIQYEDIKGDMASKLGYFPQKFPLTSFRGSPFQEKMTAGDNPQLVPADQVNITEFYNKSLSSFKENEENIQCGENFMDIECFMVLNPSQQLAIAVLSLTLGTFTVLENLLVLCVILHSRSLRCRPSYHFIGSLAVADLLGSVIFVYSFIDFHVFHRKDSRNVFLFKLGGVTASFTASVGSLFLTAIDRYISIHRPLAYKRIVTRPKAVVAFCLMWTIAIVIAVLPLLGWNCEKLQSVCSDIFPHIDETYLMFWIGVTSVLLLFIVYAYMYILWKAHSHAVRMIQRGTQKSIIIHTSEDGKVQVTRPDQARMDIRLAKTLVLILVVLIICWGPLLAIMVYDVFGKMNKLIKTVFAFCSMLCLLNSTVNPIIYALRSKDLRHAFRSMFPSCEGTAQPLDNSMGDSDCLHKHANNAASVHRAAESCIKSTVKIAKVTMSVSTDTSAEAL

In the case of `COc1cc2c(cc1OC)CN(CCCCn1cc(-c3ccc(F)cc3)c3ccccc31)CC2`, the inhibition [1] is reported as “inactive”, the inhibition [2] is reported as “Active” and the inhibition [3] is reported as “Active”. For the same compound, the inhibition [4] was “inactive”, the Ki [5] was 295 nM and the inhibition [6] was “Active”. The inhibition [7] was “inactive”, the inhibition [8] was “Active” and the inhibition [9] was “Active”. The inhibition [10] was “inactive”, the inhibition [11] was “Active” and the inhibition [12] was “inactive”. For the same compound, the inhibition [13] was “Active” and the Ki (D(3) dopamine receptor) was 544 nM.
